The source made the active and inactive calls. The calls are words filed in the database; no cut-off is given here.

The target of one data set is Cytochrome P450 2C9 (Homo sapiens, UniProt P11712). In words: Inhibition of human CYP2C9. It is filed as ADME. The method, boiled down:
(§1)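 Human liver microsomes; inhibition of probe-substrate metabolism measured with diclofenac (CYP2C9), […] (CYP2D6) and testosterone (CYP3A4).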

Data set [1] deals with Canis familiaris. The experiment in a line: Increase in QT prolongation in anesthetized dog up to 22 uM plasma level. The class given is functional, organism-based. As to conditions: Canis lupus familiaris.
A further data set addresses Cytochrome P450 2D6 (Homo sapiens, UniProt P10635). The experiment in a line: Inhibition of human CYP2D6. It is filed as ADME. In short, it runs like this:
as §1

The target in another data set is Cytochrome P450 3A4 (Homo sapiens, UniProt P08684). In words: Inhibition of human CYP3A4. It is filed as ADME. In short, it runs like this: as §1
Data set [2] can be described thus: Lipophilicity, log P of the compound. The class given is physicochemical. As to conditions: octanol/water.
The nature of data set [3]: Bioavailability in Beagle dog at 1 mg/kg, iv and 1 mg/kg, po. The conditions noted are these: in vivo. It is filed as ADME, organism-based, Canis lupus familiaris. In short, it runs like this: (§2)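 Fasted beagle dogs, two per compound; iv 1 mg/kg as a DMSO solution; po 1 mg/kg as a solution in 0.05 M citric acid (aq) or HCl-acidified methocel. Plasma half-life, clearance, Vdss and oral bioavailability F taken as the average of the two dogs.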

For data set [4], the system named is Canis familiaris. In words: Increase in QT prolongation in anesthetized dog up to 60 uM plasma level. The conditions noted are these: Canis lupus familiaris.
The nature of data set [5]: Half life in Beagle dog at 1 mg/kg, iv and 1 mg/kg, po. It is filed as ADME, organism-based, Canis lupus familiaris. As to conditions: in vivo. The method, boiled down: as §2
Data set [6] addresses T1, Vascular endothelial growth factor receptor 2 (Homo sapiens, UniProt P35968). In words: Inhibition of VEGF-induced KDR autophosphorylation expressed in HEK293 cells. It is filed as functional, cell-based.
A short description of data set [7]: Clearance in Beagle dog at 1 mg/kg, iv and 1 mg/kg, po. It is filed as ADME, organism-based, Canis lupus familiaris. As to conditions: in vivo. In short, it runs like this: as §2
Data set [8] is described as follows: Volume of distribution in Beagle dog at 1 mg/kg, iv and 1 mg/kg, po. It is filed as ADME, organism-based, Canis lupus familiaris. The conditions noted are these: in vivo, read-out: Vdss. In short, it runs like this: as §2
Data set [9] concerns the target T1, Vascular endothelial growth factor receptor 2. In words: Inhibition of KDR.
Data set [10] can be described thus: Volume of distribution in Beagle dog at 0.25 mg/kg, iv and 1 mg/kg, po. It is filed as ADME, organism-based, Canis lupus familiaris. The conditions noted are these: in vivo, read-out: Vdss. In short, it runs like this: (§3)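 Fasted beagle dogs, two per compound; iv 0.25 mg/kg as a DMSO solution, po 1 mpk as a solution in HCl-acidified methocel or 0.05 M citric acid (aq). Half-life, plasma clearance and steady-state volume of distribution taken from the iv leg; values are the average of the two dogs.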

Data set [11] in a line: Clearance in Beagle dog at 0.25 mg/kg, iv and 1 mg/kg, po. It is filed as ADME, organism-based, Canis lupus familiaris. The conditions noted are these: in vivo. In short, it runs like this:
as §3

Data set [12] is described as follows: Half life in Beagle dog at 0.25 mg/kg, iv and 1 mg/kg, po. The conditions noted are these: in vivo. The class given is ADME, organism-based, Canis lupus familiaris. In short, it runs like this: as §3
Data set [13] can be described thus: Metabolic stability in rat liver microsome. It is filed as ADME. The conditions noted are these: liver microsomes.
The target of data set [14] is Vascular endothelial growth factor receptor 2 (Mus musculus, UniProt P35918). In words: Inhibition of VEGF-induced mouse lung KDR phosphorylation. The method, boiled down: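 Tyrosine phosphorylation of lung KDR compared between treated and untreated lungs as a function of dose and time after dosing. In vivo IC50 expressed as plasma concentration.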
Data set [15] in a line: Clearance in Sprague-Dawley rat at 2 mg/kg, iv and 10 mg/kg, po. It is filed as ADME, organism-based. As to conditions: in vivo. In short, it runs like this:
(§4)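 Fasted male Sprague-Dawley rats, three per group: 2 mg/kg bolus iv as a DMSO solution and 10 mg/kg by oral gavage as a solution in 0.05 M citric acid. Clearance, Vdss and F given as mean with standard deviation.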

The nature of data set [16]: Volume of distribution in Sprague-Dawley rat at 2 mg/kg, iv and 10 mg/kg, po. The conditions noted are these: in vivo, read-out: Vdss. It is filed as ADME, organism-based. The method, boiled down: as §4
Data set [17] is described as follows: Clearance in rhesus monkey at 1 mg/kg, iv and 1 mg/kg, po. It is filed as ADME, organism-based, Macaca mulatta. The conditions noted are these: in vivo. In short, it runs like this: (§5)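 Fasted rhesus monkeys, two, crossover design: 1 mg/kg po as a solution in 0.05 M citric acid, and on a separate occasion 1 mg/kg iv as a DMSO solution. Half-life, clearance, Vdss and F reported as the two-animal average.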

Data set [18] is described as follows: Volume of distribution in rhesus monkey at 1 mg/kg, iv and 1 mg/kg, po. It is filed as ADME, organism-based, Macaca mulatta. As to conditions: in vivo, read-out: Vdss. In short, it runs like this:
as §5

For data set [19], the target named is Voltage-gated inwardly rectifying potassium channel KCNH2 (Homo sapiens, UniProt Q12809). The experiment in a line: Displacement of [35S][…] from human ERG expressed in HEK293 cells. The conditions noted are these: read-out: Inflection point. It is filed as cell-based.
A short description of data set [20]: Bioavailability in rhesus monkey at 1 mg/kg, iv and 1 mg/kg, po. It is filed as ADME, organism-based, Macaca mulatta. The conditions noted are these: in vivo. In short, it runs like this: as §5
The next data set is filed under the species Homo sapiens. In words: Protein binding in human plasma. As to conditions: read-out: PPB (converted).
For data set [21], the system named is Canis familiaris. In words: Increase in QT prolongation in anesthetized dog at 0.59 uM plasma level. It is filed as functional, Canis lupus familiaris.
The test system of another data set is Rhesus monkey. In words: Metabolic stability measured as N-Glucuronidation of the parent compound in iv dosed rhesus monkey. It is filed as ADME, organism-based, Macaca mulatta. The conditions noted are these: in vivo.
A further data set has as its system Rattus norvegicus. In words: Metabolic stability measured as N-Glucuronidation of the parent compound in iv dosed rat. As to conditions: in vivo. It is filed as ADME, organism-based.

Sequence of Voltage-gated inwardly rectifying potassium channel KCNH2 (Q12809 whole entry): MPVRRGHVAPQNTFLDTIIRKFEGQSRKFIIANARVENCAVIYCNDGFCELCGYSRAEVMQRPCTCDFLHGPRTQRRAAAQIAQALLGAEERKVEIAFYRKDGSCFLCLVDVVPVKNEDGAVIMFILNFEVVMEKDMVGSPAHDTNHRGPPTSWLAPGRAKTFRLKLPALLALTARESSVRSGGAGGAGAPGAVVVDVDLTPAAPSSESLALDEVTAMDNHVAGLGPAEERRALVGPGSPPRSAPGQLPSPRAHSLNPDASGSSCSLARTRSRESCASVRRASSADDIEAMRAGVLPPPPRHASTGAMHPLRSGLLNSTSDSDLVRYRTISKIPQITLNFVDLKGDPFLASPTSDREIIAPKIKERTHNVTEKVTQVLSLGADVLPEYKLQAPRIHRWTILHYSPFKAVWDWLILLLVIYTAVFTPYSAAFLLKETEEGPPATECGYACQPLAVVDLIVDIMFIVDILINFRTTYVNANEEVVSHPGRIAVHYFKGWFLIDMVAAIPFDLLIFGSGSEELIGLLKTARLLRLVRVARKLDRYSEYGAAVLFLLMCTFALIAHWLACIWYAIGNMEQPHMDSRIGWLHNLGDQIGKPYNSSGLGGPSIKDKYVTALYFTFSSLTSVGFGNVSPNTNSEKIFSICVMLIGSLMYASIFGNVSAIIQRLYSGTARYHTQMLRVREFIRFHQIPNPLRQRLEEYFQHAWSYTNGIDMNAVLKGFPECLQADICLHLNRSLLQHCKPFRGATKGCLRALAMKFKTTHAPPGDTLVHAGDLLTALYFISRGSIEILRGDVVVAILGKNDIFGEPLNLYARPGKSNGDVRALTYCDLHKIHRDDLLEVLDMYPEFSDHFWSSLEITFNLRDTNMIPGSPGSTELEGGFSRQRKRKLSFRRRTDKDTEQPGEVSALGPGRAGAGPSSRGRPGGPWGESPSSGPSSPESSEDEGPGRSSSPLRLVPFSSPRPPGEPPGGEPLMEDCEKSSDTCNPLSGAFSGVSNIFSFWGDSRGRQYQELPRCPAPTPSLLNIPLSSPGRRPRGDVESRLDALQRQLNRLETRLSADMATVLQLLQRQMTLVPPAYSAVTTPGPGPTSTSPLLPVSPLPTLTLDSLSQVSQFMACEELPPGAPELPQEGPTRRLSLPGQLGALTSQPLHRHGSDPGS
T1 sequence (P35968 whole entry): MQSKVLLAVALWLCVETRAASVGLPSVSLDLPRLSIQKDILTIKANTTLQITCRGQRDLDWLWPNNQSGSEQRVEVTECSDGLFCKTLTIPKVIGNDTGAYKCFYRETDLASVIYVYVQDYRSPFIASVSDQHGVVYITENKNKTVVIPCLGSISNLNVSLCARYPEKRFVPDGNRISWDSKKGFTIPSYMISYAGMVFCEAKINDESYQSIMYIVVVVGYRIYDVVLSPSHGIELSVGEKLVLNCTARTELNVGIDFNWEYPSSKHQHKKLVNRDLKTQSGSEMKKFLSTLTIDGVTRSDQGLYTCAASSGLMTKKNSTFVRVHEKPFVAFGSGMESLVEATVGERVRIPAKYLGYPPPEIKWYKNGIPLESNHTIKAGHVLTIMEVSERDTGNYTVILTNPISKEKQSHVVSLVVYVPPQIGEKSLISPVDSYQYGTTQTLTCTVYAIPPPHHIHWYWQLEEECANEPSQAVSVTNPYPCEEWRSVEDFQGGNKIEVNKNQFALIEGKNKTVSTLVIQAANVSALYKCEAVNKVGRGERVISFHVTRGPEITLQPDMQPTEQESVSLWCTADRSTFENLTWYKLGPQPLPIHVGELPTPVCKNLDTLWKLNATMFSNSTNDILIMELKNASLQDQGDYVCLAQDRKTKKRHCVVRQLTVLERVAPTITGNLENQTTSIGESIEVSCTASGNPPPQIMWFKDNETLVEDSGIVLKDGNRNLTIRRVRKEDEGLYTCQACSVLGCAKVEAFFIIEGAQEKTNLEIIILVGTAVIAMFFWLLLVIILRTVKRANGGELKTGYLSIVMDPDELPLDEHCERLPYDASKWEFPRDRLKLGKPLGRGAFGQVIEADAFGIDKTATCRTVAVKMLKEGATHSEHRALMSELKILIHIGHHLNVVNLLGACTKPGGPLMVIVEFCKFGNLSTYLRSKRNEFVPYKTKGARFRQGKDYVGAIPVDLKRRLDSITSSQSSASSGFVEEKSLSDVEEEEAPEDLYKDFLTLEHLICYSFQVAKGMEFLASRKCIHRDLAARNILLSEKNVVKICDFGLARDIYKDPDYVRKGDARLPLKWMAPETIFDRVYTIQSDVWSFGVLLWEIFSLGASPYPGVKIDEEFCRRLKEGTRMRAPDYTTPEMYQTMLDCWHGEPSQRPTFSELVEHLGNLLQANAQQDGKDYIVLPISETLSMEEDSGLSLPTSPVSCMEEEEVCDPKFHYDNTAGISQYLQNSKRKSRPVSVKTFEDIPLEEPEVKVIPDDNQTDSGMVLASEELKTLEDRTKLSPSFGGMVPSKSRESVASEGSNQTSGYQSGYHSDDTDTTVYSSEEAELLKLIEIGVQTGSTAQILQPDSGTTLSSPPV
Sequence of Cytochrome P450 3A4 (P08684 whole entry): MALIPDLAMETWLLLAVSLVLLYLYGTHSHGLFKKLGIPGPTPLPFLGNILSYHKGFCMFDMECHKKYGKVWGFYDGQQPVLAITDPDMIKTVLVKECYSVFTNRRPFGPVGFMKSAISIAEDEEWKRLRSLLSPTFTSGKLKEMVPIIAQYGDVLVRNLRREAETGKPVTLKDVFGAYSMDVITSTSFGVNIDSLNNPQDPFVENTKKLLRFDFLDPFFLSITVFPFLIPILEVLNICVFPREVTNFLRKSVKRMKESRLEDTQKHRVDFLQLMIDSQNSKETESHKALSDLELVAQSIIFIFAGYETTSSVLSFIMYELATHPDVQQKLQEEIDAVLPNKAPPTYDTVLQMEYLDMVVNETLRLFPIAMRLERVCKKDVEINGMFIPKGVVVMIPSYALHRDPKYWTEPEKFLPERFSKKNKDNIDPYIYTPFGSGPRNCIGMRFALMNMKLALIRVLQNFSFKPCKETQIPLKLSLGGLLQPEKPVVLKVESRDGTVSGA
Sequence of Cytochrome P450 2C9 (P11712 whole entry): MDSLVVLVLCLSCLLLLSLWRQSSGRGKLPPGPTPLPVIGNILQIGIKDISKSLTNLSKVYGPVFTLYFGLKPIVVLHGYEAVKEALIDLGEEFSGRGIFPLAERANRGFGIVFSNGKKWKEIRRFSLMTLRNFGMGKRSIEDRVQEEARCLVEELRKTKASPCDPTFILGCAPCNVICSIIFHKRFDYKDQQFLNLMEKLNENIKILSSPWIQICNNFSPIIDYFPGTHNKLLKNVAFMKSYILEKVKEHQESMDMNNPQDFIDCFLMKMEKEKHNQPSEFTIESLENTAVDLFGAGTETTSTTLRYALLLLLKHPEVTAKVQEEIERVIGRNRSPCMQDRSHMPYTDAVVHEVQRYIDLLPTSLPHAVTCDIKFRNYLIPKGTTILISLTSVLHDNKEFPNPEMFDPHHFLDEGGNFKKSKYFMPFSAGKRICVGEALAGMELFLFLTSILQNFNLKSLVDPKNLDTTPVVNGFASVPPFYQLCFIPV
Sequence of Cytochrome P450 2D6 (P10635 whole entry): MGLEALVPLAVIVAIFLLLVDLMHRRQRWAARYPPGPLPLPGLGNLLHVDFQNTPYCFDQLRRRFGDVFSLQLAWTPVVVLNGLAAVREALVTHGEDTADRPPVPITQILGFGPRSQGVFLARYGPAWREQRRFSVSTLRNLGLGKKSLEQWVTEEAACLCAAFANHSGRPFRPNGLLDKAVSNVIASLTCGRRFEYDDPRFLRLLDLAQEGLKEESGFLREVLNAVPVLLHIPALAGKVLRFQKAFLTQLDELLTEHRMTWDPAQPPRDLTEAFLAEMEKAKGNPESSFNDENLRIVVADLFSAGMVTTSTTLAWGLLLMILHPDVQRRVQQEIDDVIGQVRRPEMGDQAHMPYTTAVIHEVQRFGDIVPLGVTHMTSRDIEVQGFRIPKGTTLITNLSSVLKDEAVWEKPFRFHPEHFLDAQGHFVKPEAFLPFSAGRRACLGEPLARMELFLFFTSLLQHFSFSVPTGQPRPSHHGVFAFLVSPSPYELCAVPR

`CNC(=O)N1CCN(Cc2ccnc(Nc3ncc(C#N)s3)c2C)CC1`: the IC50 against Cytochrome P450 2C9, on Cytochrome P450 2D6 and on Cytochrome P450 3A4 was more than 100000 nM throughout. Also, the result in the data set on Canis familiaris [1] was inactive.
On to `CC(=O)N1CCN(Cc2ccnc(Nc3ncc(C#N)s3)c2)CC1`, for which, in data set [2], the lipophilicity (logP) worked out at 2.05. The bioavailability in data set [3] worked out at 87%. Further, in the data set with Canis familiaris [4], the outcome was inactive. This compound also had a half-life in [5] of 7.2 h. The IC50 was 41 nM in data set [6] and 13 nM in [9]. In data set [7], the clearance was determined as 1.2 mL/min/kg. Moreover, the Vd in data set [8] turned out to be 0.72 L/kg.
Turning to `N#Cc1cnc(Nc2cc(CN3CCOCC3)ccn2)s1`, in data set [10], the Vd was determined as 1 L/kg. For the same compound, in [11], the clearance worked out at 12.4 mL/min/kg. Moreover, the IC50 in data set [6] was 43 nM; in data set [9], 8 nM. The half-life in data set [12] was 2.5 h.
With `c1ccc(-c2cnc(Nc3cc(CN4CCCC4)ccn3)s2)cc1`, the half-life in data set [13] was 8 min. In addition, the IC50 in [6] turned out to be 15 nM; in data set [9], 3 nM.
Regarding `CNC(=O)N1CCN(Cc2ccnc(Nc3ncc(C#N)s3)c2)CC1`, the IC50 was 90 nM in data set [14]; more than 50000 nM at Cytochrome P450 2C9; 27 nM in data set [6]; more than 50000 nM against Cytochrome P450 2D6; 9280 nM in data set [19]; 12 nM in data set [9]. The same compound had an IC50 against Cytochrome P450 3A4 of more than 50000 nM. This compound displayed a logP in data set [2] of 2.06. Besides, the clearance in data set [15] amounted to 13.3 mL/min/kg; in [17] it was 17.2 mL/min/kg; in [7], 0.51 mL/min/kg. In addition, the bioavailability in data set [3] amounted to 99%; in [20], 43%. The Vd in data set [16] is 1.5 L/kg; in data set [18], 1.3 L/kg; in data set [8], 0.72 L/kg.
For the compound `N#Cc1cnc(Nc2cc(CN3CCN(C(=O)CO)CC3)ccn2)s1`, the logP in data set [2] amounted to 1.68. Also, the bioavailability in [3] is 61%. Moreover, in the data set filed under Homo sapiens, the fraction unbound was 0.262. The compound also showed a half-life in data set [5] of 6.6 h. Moreover, the IC50 was determined as 35 nM in [6], 9870 nM in data set [19] and 9 nM in data set [9]. This compound returned a clearance in data set [7] of 0.88 mL/min/kg. For the same compound, the Vd in [8] worked out at 0.47 L/kg.
Turning to `CC(=O)N1CCN(Cc2ccnc(Nc3ncc(-c4ccccc4)s3)c2)CC1`, the IC50 in data set [6] amounted to 43 nM; in data set [19] it was 240 nM; in data set [9], 8 nM.
As to `N#Cc1cnc(Nc2cc(CN3CCN(C(N)=O)CC3)ccn2)s1`, the Vd in data set [10] was 0.34 L/kg. Besides, in [11], the clearance is 2.6 mL/min/kg. In addition, the half-life in data set [12] is 2.9 h. The IC50 in data set [19] is 24700 nM.
For the compound `c1ccc(-c2cnc(Nc3ccc(CN4CCCC4)cn3)s2)cc1`, the IC50 in [19] is 8 nM. For the same compound, the Activity with Canis familiaris [21] is on record as 10%.
Compound `CS(=O)(=O)C1CCN(Cc2ccnc(Nc3ncc(C#N)s3)c2)CC1` registered a logP in data set [2] of 2.06. In addition, the bioavailability in [3] stood at 95%. Also, the IC50 in [6] was 31 nM; in data set [9], 7 nM. In addition, in data set [7], the clearance came out at 1.8 mL/min/kg. Further, the Vd in data set [8] was 0.96 L/kg.
As to `CS(=O)(=O)N1CCN(Cc2ccnc(Nc3ncc(-c4ccccc4)s3)c2)CC1`, the IC50 in data set [19] turned out to be 130 nM.
Regarding `CNC(=O)N1CCN(Cc2ccnc(N(c3ncc([14C]#N)s3)C3O[C@H](C(=O)O)[C@@H](O)[C@H](O)[C@H]3O)c2)CC1` (stereo partly specified), the results for the Stability in the data set on Rhesus monkey and with Rattus norvegicus were 63.3% and 37.6%, respectively.
Take `CN(C)C(=O)N1CCN(Cc2ccnc(Nc3ncc(C#N)s3)c2)CC1`: in data set [10], the Vd is 0.88 L/kg. In [11], this compound yielded a clearance of 7.4 mL/min/kg. The compound further had a logP in data set [2] of 2.74. Moreover, in the data set filed under Homo sapiens, the fraction unbound is 0.041. In addition, the figures for the IC50 in [6], in data set [19] and in [9] were 40 nM, 3510 nM and 10 nM, respectively. For the same compound, in data set [12], the half-life was 2 h.
